Exocytosis inh: blocks lytic granule exocytosis; hit rate 0.66% among 360,000; inhibition, % at 10 µM; TALL-104 LAMP-1 surface exposure, flow cytometry; cells stimulated with thapsigargin and PMA; AID 651702;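 active = inhibition above about 55%, limit read from the data; inconclusive = no clear call, values can overlap the other calls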
T cell modulator: modulates CD8 T cell binding to vesicles. hit rate 0.068% among 330,000. AID 2052. response (vesicle binding), % at 7 µM. 2C CD8+ T cell-vesicle binding, flow cytometry; active compounds read low;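 active = response, share of CD8 T cells binding vesicles, and their 90th percentile fluorescence all below set limits, cut at about 80% in these data, passing the limit was not always enough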;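 note: values below 100% mean blocked vesicle binding to the CD8+ T cells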
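Material: 2C TCR transgenic mouse naive CD8+ T cells, MACS-purified. Also added: QL9-charged Drosophila Ld/ICAM-1/B7-1 vesicles. Timing: binding 1.5 h at 37 °C. Measured by: high-throughput flow cytometry with anti-B7-1 and anti-CD8 staining. Read-out: percent CD8+ FL2 mean versus row control. Controls: Unloaded micro-vesicles (low), QL9 vesicles with 0.7% DMSO (high).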
MC4R antagonist: antagonists of human melanocortin 4 receptor (MC4R); P32245; MC4R-expressing cells, MTII-stimulated cAMP, LANCE TR-FRET; inhibition, % at 6.5 µM; hit rate 0.48% among 360,000; AID 540295;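 active = inhibition above its plate's cutoff, the mean of tested wells on that plate plus 3 SD, cut at about 29% in these data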;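 note: 0% = Melanotan II alone and 100% = Melanotan II plus saturating MCL0020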
Target sequence (P32245 whole entry, looked up): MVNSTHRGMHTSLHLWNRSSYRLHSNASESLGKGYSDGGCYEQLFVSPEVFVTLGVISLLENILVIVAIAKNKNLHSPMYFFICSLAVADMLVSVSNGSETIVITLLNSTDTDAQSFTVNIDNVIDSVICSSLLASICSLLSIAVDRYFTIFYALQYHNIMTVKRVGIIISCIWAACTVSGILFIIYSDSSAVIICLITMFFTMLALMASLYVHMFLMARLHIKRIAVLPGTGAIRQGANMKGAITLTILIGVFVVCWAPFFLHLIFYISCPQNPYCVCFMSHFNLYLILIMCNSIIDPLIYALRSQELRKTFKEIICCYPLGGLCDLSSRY
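Material: U2OS-MC4R stable cell line | Reagent: Melanotan II challenge after compound preincubation | Doses: One concentration, 6.5 µM nominal | Incubation: 30-min compound preincubation, 1-h Melanotan II challenge, 1-h detection, room temperature | Signal: TR-FRET cAMP assay | Replicates: One well per compound, no replicates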
PGE2 EP2 inh: inhibitors of human EP2 prostaglandin E2 receptor; C6 glioma cells expressing human EP2, cAMP TR-FRET; cells stimulated with saturating PGE2; inhibition, % at 25 µM; hit rate 0.52% among 260,000;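 active = percent inhibition above 40 after rounding to a whole number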;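 note: rat C6 glioma host cells with rolipram phosphodiesterase inhibitor present; the protocol text gives 20 µM as final concentration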
Target sequence (P43116 whole entry, looked up): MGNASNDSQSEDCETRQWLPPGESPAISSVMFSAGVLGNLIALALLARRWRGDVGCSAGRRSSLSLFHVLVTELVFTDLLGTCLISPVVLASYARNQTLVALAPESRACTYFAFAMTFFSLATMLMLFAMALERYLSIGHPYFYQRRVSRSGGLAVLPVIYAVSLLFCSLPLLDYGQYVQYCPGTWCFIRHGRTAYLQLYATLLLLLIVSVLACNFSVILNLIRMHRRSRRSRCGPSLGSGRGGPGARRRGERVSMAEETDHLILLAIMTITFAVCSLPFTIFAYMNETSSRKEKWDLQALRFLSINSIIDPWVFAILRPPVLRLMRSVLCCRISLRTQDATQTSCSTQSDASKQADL
EP2 mod: modulates human prostaglandin E2 receptor EP2 signaling; hit rate 0.83% among 260,000; induction, % at 25 µM; P43116; EP2-expressing cells, cAMP HTRF FRET, PGE2 co-stimulation;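 active = compounds whose cAMP rise, as percent of the full-agonist control response, exceeds 60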;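 note: rat C6 glioma line stably carrying human EP2 under a CMV promoter; the protocol text gives 20 µM as final concentration; 100% = response of wells given 1 µM PGE2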
MC4R ag barr: agonists of human melanocortin 4 receptor (MC4R) beta-arrestin | P32245 | U2OS MC4R beta-arrestin complementation, luminescence; percent of melanotan II response, DMSO zero | activation, % at 8.9 µM | hit rate 0.98% among 360,000;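 active = activation above a per-plate cutoff, the mean activation of sample wells on that plate plus 3 SD, cut at about 8% in these data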
MC4R barr ag: human MC4R beta-arrestin agonism confirmation; activation, % at 8.9 µM; U2OS MC4R beta-arrestin recruitment, luminescence; scaled DMSO 0%, Melanotan II 100%; shares compounds with MC4R ag barr; hit rate 31% among 2,400;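 active = mean activation across replicates above the hit cutoff set in the earlier primary screen, cut at about 8% in these data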
MOR-DOR barr ag: OPRM1-OPRD1 heterodimer agonism counter-screen | shares compounds with MC4R ag barr | U2OS PathHunter beta-arrestin, beta-gal luminescence; percent of deltorphin B response, DMSO zero | activation, % at 9.2 µM | hit rate 5.8% among 2,400 | AID 602194;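 active = mean activation across replicates exceeds the hit threshold derived in the earlier primary screen, cut at about 18% in these data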;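 note: 100% = deltorphin B at 0.9 µM final and 0% = DMSO alone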
Starred values were filed as active, the others as inactive; i = inactive; ? = inconclusive; . = no result shown. In the library only some 2.6% were active in any assay of this set; here they are far more common.

SMILES | Exocytosis inh | T cell modulator | MC4R antagonist | PGE2 EP2 inh | EP2 mod | MC4R ag barr | MC4R barr ag | MOR-DOR barr ag
Cc1ccc(-c2nc(C=Nc3cccc(C)c3)c(O)o2)cc1 | -7.7 | 124.7 | -2.5 | -0.2 | 9.4 | 13.8* | 6.6 | 0.9
CCOC(=O)N1CCC(n2c(SCC(=O)N3CCCC3)nc3ccccc3c2=O)CC1 | -2.5 | 183.0 | -3.6 | 3.5 | 12.5 | -0.4 | . | .
Cc1ccc(-c2nnn(CC(=O)N(CC(=O)NC3CCCC3)c3ccc(F)c(Cl)c3)n2)o1 | 18.6 | 347.0 | 5.5 | 9.8 | 6.6 | 10.0* | 0.8 | 4.6
Cc1ccnc(SCc2ccc([N+](=O)[O-])cc2)n1 | -3.9 | 220.7 | -2.7 | 0.8 | 19.6 | -0.6 | . | .
Cc1c(-c2ccc(F)cc2)nc(N)c(C#N)c1-c1ccco1 | -0.9 | 254.5 | 3.3 | 1.8 | 11.9 | 14.9* | 2.8 | 6.8
O=C(Nc1ccc2c(c1)OCO2)c1ccc2c(c1)OCO2 | -3.2 | 403.7 | 14.8 | 2.2 | -2.9 | 1.2 | . | .
Cc1ccc(-n2nnc3c(SCC(=O)NCc4ccco4)ncnc32)cc1 | -0.1 | 288.9 | 4.1 | 11.5 | 12.0 | 13.5* | 1.1 | 4.7
COc1ccc2cc(-c3cc(C(=O)OCC(=O)Nc4c(C)n(C)n(-c5ccccc5)c4=O)c4ccccc4n3)ccc2c1 | -1.5 | . | 0.4 | 18.9 | -7.6 | 20.6* | 5.2 | 2.7
Cc1ccc(S(=O)(=O)N2CCC(=O)N(C(COCc3ccccc3)C(C)C)CC2)cc1 (stereo not drawn) | -1.2 | 545.1 | 6.7 | 12.9 | 28.7 | 3.3 | . | .
O=C1Nc2ccccc2O/C1=C\c1ccccc1 | 1.9 | 189.4 | 10.8 | . | . | 13.0* | 0.9 | 5.1
CCOc1ccc(Nc2nc(-c3cccnc3)cs2)cc1 | -3.0 | 204.2 | 12.3 | . | . | 24.8* | 1.1 | 4.9
O=C(NCc1ccc2c(c1)OCO2)c1cc(-c2cc(Cl)ccc2O)n[nH]1 | -1.7 | 167.3 | 3.2 | 15.4 | -51.6 | 11.0* | 4.8 | 3.6
Cc1ccc(NC(=O)CN2C(=O)N/C(=C/c3ccc(C)o3)C2=O)cc1 | 18.7 | 309.1 | 5.0 | -1.6 | -2.0 | 0.3 | . | .
CCOc1ccccc1N1CCN(C(=O)C(F)(F)F)CC1 | 2.2 | 271.6 | -0.8 | 8.7 | 21.1 | -1.8 | . | .
Cc1scc(C(=O)NNC(=O)CCC(=O)O)c1C | 8.1 | 117.1 | 3.2 | 7.2 | 13.5 | -1.3 | . | .
CN1CCCN(C(=O)c2cc(=O)[nH]c3ccccc23)c2nc3ccccc3nc21 | -1.9 | 314.2 | 10.2 | 12.1 | 15.4 | 0.1 | . | .
O=c1c(Cl)c(N/N=C/c2ccc(Cl)cc2)cnn1-c1ccccc1 | 3.1 | 191.6 | 2.9 | 18.3 | -29.8 | 18.4* | 9.4* | 4.6
CCc1nc2sc(C#N)c(N)c2c2c1CCCC2 | 1.7 | 283.0 | -13.1 | 5.5 | 53.8 | 4.2 | . | .
Cc1csc(NC(=O)c2cc(-c3ccccc3)nc3ccccc23)n1 | -0.9 | 238.3 | -1.9 | 5.0 | 6.1 | 12.3* | 3.5 | 7.5
CC(=O)c1ccc(NC(=O)c2sc3nc(C)c(C)c(C)c3c2N)cc1 | 9.1 | 168.4 | 1.4 | . | . | -1.9 | . | .
Cc1ccccc1N1CCN(S(=O)(=O)c2nnc(NC(=O)CC(C)C)s2)CC1 | 3.4 | 281.9 | -1.3 | . | . | 12.9* | 1.1 | 6.1
Cc1cccc(C(=O)OCC(=O)c2ccc3c(c2)OCCO3)c1O | -2.9 | 753.6 | -0.9 | . | . | 11.2* | 2.6 | 3.0
CCOC(=O)c1c(-c2ccccc2)csc1NC(=O)CCN1CCOCC1 | -13.0 | 408.7 | 3.2 | 5.8 | 42.0 | -0.1 | . | .
COc1ccc(/C=N/Nc2cc(C)nc3c(C)cccc23)cc1 | 44.8 | 275.6 | -10.1 | . | . | 0.1 | . | .
CCOC(=O)c1ccc(Nc2nc(C)nc3c2nnn3Cc2ccccc2)cc1 | -7.5 | 192.8 | 3.7 | . | . | 20.1* | 3.2 | 5.7
SMILES | Exocytosis inh | T cell modulator | MC4R antagonist | PGE2 EP2 inh | EP2 mod | MC4R ag barr | MC4R barr ag | MOR-DOR barr ag
COc1ccc(CNC(=O)CN(Cc2cccs2)C(=O)CCC(=O)Nc2ccccn2)cc1 | -3.0 | 266.0 | 8.5 | 5.4 | -17.5 | -2.4 | . | .
Cc1c(C#N)c(SCC(N)=O)nc2c1CCCC2 | 0.8 | 298.8 | 4.9 | 12.0 | 9.5 | -1.1 | . | .
COC(=O)Cn1c(CCS(=O)(=O)c2ccc(Cl)cc2)nc2ccccc21 | -0.6 | 314.5 | 13.1 | 23.3 | 7.7 | -0.1 | . | .
COCCNC(=O)CN(CC1CCCO1)C(=O)CCC(=O)Nc1ccccn1 (stereo not drawn) | -21.5 | 118.5 | 0.4 | 13.4 | 27.2 | -0.5 | . | .
Cc1ccccc1NC(=O)COC(=O)c1ccc2c(c1)OCCO2 | 19.8 | . | 0.0 | . | . | -1.0 | . | .
Cc1cc(C)c2sc(N(CCCN(C)C)C(=O)COc3ccc(Cl)cc3)nc2c1 | 33.9 | 331.4 | 0.9 | 7.3 | -29.7 | 11.4* | 25.1* | 17.6
Cc1ccccc1OCC(O)CNC1CCC(NCC(O)COc2ccccc2C)CC1 (stereo not drawn) | 26.5 | 153.5 | 6.1 | . | . | 11.0* | 38.0* | 34.9*
O=C(COc1ccccc1)Nc1ccc(OC(F)(F)C(F)F)c(NC(=O)COc2ccccc2)c1 | 0.3 | 469.6 | -0.3 | 16.3 | 20.1 | 17.2* | 9.9* | 11.7
Cc1nn(CCC(=O)NCCc2ccccc2Cl)c(=O)c2nn(-c3ccccc3)c(C)c12 | -0.4 | 476.7 | 6.7 | . | . | -2.7 | . | .
CC1(C)C2CCC(C2)C1(C)NC(=O)C[N+](C)(C)C (stereo not drawn) | -6.1 | 122.8 | 9.1 | 6.5 | 20.3 | -1.4 | . | .
COc1cccc(/C=C/c2n[nH]c(=O)c(C#N)c2C)c1 | 0.4 | 324.3 | 2.9 | . | . | -2.0 | . | .
CCc1ccccc1N/N=C(/C)c1c(O)cc(C)oc1=O | 0.8 | 216.4 | 10.6 | 0.8 | 25.4 | -1.1 | . | .
CN(C)Cc1cc(C(C)(C)C)cc(CN(C)C)c1O | . | . | . | 18.4 | 9.3 | . | . | .
S=c1[nH]nc(COc2ccccc2)n1/N=C/c1c(Cl)cccc1Cl | -4.4 | 275.5 | 6.2 | . | . | 11.2* | 1.5 | 4.0
COc1ccc(C(C)NC(=S)NCc2ccc(F)cc2)cc1 (stereo not drawn) | -2.0 | 244.4 | 1.9 | . | . | 1.0 | . | .
O=C1N/C(=C/c2cccn2-c2ccc(F)cc2)C(=O)N1Cc1ccccc1 | -1.5 | 262.9 | -12.1 | 4.8 | -6.1 | 10.3* | 2.6 | 3.5
CCCc1cc(-c2n[nH]c(C)c2-c2ccc(C(=O)OCC)o2)c(O)cc1O | 3.3 | 121.7 | 6.3 | 12.3 | 17.1 | 12.9* | 5.0 | 3.5
O=C(Nc1ccccc1)Nc1ccc2ccccc2n1 | -16.0 | 229.4 | -2.7 | . | . | 11.7* | 1.4 | 4.2
